# Source: ChEMBL document CHEMBL1671716, “Antimicrobial susceptibility patterns for recent clinical isolates of anaerobic bacteria in South Korea” (2010)
# Assays:
# Prevotella bivia [1] = assay: Antimicrobial activity against Prevotella bivia assessed as percent susceptible isolates after 48 hrs by agar dilution method; assay type: functional
# Procedure, shortened: (§1)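 CLSI agar dilution (M11-A7); inoculum 10^5 CFU applied by replicator; plates incubated anaerobically 48 h at 37°C. For piperacillin-tazobactam, tazobactam held constant at 4 μg/ml.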
# Clostridioides difficile [2] = assay: Antimicrobial activity against Clostridium difficile assessed as percent susceptible isolates after 48 hrs by agar dilution method; assay type: functional
# Finegoldia magna [3] = assay: Antimicrobial activity against Finegoldia magna assessed as percent resistant isolates after 48 hrs by agar dilution method; assay type: functional
# Procedure, shortened: (§2)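 CLSI agar dilution on recent Korean clinical anaerobe isolates. Inoculum 10^5 CFU per spot by replicator. Plates incubated in an anaerobic chamber at 37°C for 48 h. For piperacillin plus tazobactam, tazobactam was held constant at 4 μg/ml. Resistance and susceptibility rates derived from MICs.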
# [4] = test system: Peptoniphilus asaccharolyticus; assay: Antimicrobial activity against Peptoniphilus asaccharolyticus after 48 hrs by agar dilution method; assay type: functional; procedure, shortened: as §1
# Bacteroides ovatus = assay: Antimicrobial activity against Bacteroides ovatus after 48 hrs by agar dilution method; assay type: functional
# Procedure, shortened: (§3)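 MICs on clinical anaerobe isolates by the CLSI agar dilution method. Inoculum of 10^5 CFU applied with a Steers replicator. Plates incubated 48 h at 37°C in an anaerobic chamber.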
# [5] = test system: Peptoniphilus asaccharolyticus; assay: Antimicrobial activity against Peptoniphilus asaccharolyticus assessed as percent resistant isolates after 48 hrs by agar dilution method; assay type: functional; procedure, shortened: as §2
# Phocaeicola vulgatus = assay: Antimicrobial activity against Bacteroides vulgatus after 48 hrs by agar dilution method; assay type: functional; procedure, shortened: as §3
# [6] = test system: Bifidobacterium adolescentis; assay: Antimicrobial activity against Bifidobacterium adolescentis after 48 hrs by agar dilution method; assay type: functional; procedure, shortened: as §3
# Clostridioides difficile [7] = assay: Antimicrobial activity against Clostridium difficile after 48 hrs by agar dilution method; assay type: functional
# Bacteroides caccae [8] = assay: Antimicrobial activity against Bacteroides caccae after 48 hrs by agar dilution method; assay type: functional; procedure, shortened: as §3
# [9] = test system: Bifidobacterium adolescentis; assay: Antimicrobial activity against Bifidobacterium adolescentis assessed as percent susceptible isolates after 48 hrs by agar dilution method; assay type: functional
# [10] = test system: Peptostreptococcus anaerobius; assay: Antimicrobial activity against Peptostreptococcus anaerobius after 48 hrs by agar dilution method; assay type: functional; procedure, shortened: as §1
# Eubacterium sp. [11] = assay: Antimicrobial activity against Eubacterium sp. assessed as percent susceptible isolates after 48 hrs by agar dilution method; assay type: functional; procedure, shortened: as §1
# Schaalia odontolytica [12] = assay: Antimicrobial activity against Actinomyces odontolyticus after 48 hrs by agar dilution method; assay type: functional; procedure, shortened: as §3
# Anaerococcus prevotii [13] = assay: Antimicrobial activity against Anaerococcus prevotii assessed as percent susceptible isolates after 48 hrs by agar dilution method; assay type: functional
# Fusobacterium necrogenes = assay: Antimicrobial activity against Fusobacterium necrogenes after 48 hrs by agar dilution method; assay type: functional; procedure, shortened: as §1
# Eubacterium sp. [14] = assay: Antimicrobial activity against Eubacterium sp. after 48 hrs by agar dilution method; assay type: functional; procedure, shortened: as §1
# Prevotella intermedia [15] = assay: Antimicrobial activity against Prevotella intermedia assessed as percent susceptible isolates after 48 hrs by agar dilution method; assay type: functional; procedure, shortened: as §1
# Hoylesella oralis = assay: Antimicrobial activity against Prevotella oralis assessed as percent resistant isolates after 48 hrs by agar dilution method; assay type: functional; procedure, shortened: as §2
# Prevotella bivia [16] = assay: Antimicrobial activity against Prevotella bivia assessed as percent resistant isolates after 48 hrs by agar dilution method; assay type: functional; procedure, shortened: as §2
# Schaalia odontolytica [17] = assay: Antimicrobial activity against Actinomyces odontolyticus assessed as percent resistant isolates after 48 hrs by agar dilution method; assay type: functional; procedure, shortened: as §2
# Eggerthella lenta [18] = assay: Antimicrobial activity against Eubacterium lentum assessed as percent resistant isolates after 48 hrs by agar dilution method; assay type: functional; procedure, shortened: as §2
# Clostridium perfringens [19] = assay: Antimicrobial activity against Clostridium perfringens after 48 hrs by agar dilution method; assay type: functional
# [20] = test system: Bacteroides thetaiotaomicron; assay: Antimicrobial activity against Bacteroides thetaiotaomicron assessed as percent resistant isolates after 48 hrs by agar dilution method; assay type: functional; procedure, shortened: as §2
# Prevotella buccae = assay: Antimicrobial activity against Prevotella buccae assessed as percent resistant isolates after 48 hrs by agar dilution method; assay type: functional, Segatella buccae; procedure, shortened: as §2
# Bifidobacterium sp. [21] = assay: Antimicrobial activity against Bifidobacterium sp. assessed as percent resistant isolates after 48 hrs by agar dilution method; assay type: functional; procedure, shortened: as §2
# Eubacterium sp. [22] = assay: Antimicrobial activity against Eubacterium sp. assessed as percent resistant isolates after 48 hrs by agar dilution method; assay type: functional; procedure, shortened: as §2
# Bifidobacterium sp. [23] = assay: Antimicrobial activity against Bifidobacterium sp. after 48 hrs by agar dilution method; assay type: functional; procedure, shortened: as §3
# Eggerthella lenta [24] = assay: Antimicrobial activity against Eubacterium lentum assessed as percent susceptible isolates after 48 hrs by agar dilution method; assay type: functional; procedure, shortened: as §1
# [25] = test system: Bacteroides thetaiotaomicron; assay: Antimicrobial activity against Bacteroides thetaiotaomicron after 48 hrs by agar dilution method; assay type: functional; procedure, shortened: as §3
# Bacteroides caccae [26] = assay: Antimicrobial activity against Bacteroides caccae assessed as percent susceptible isolates after 48 hrs by agar dilution method; assay type: functional
# Anaerococcus prevotii [27] = assay: Antimicrobial activity against Anaerococcus prevotii assessed as percent resistant isolates after 48 hrs by agar dilution method; assay type: functional; procedure, shortened: as §2
# [28] = test system: Peptoniphilus asaccharolyticus; assay: Antimicrobial activity against Peptoniphilus asaccharolyticus assessed as percent susceptible isolates after 48 hrs by agar dilution method; assay type: functional; procedure, shortened: as §1
# Anaerococcus prevotii [29] = assay: Antimicrobial activity against Anaerococcus prevotii after 48 hrs by agar dilution method; assay type: functional; procedure, shortened: as §3
# Actinomyces israelii = assay: Antimicrobial activity against Actinomyces israelii assessed as percent resistant isolates after 48 hrs by agar dilution method; assay type: functional; procedure, shortened: as §2
# Finegoldia magna [30] = assay: Antimicrobial activity against Finegoldia magna after 48 hrs by agar dilution method; assay type: functional; procedure, shortened: as §1
# Prevotella intermedia [31] = assay: Antimicrobial activity against Prevotella intermedia assessed as percent resistant isolates after 48 hrs by agar dilution method; assay type: functional; procedure, shortened: as §2
# Eggerthella lenta [32] = assay: Antimicrobial activity against Eubacterium lentum after 48 hrs by agar dilution method; assay type: functional; procedure, shortened: as §1
# Fusobacterium varium = assay: Antimicrobial activity against Fusobacterium varium after 48 hrs by agar dilution method; assay type: functional; procedure, shortened: as §1
# Actinomyces naeslundii = assay: Antimicrobial activity against Actinomyces naeslundii assessed as percent susceptible isolates after 48 hrs by agar dilution method; assay type: functional
# Bacteroides caccae [33] = assay: Antimicrobial activity against Bacteroides caccae assessed as percent resistant isolates after 48 hrs by agar dilution method; assay type: functional; procedure, shortened: as §2
# [34] = test system: Parabacteroides distasonis; assay: Antimicrobial activity against Bacteroides distasonis assessed as percent susceptible isolates after 48 hrs by agar dilution method; assay type: functional
# Parvimonas micra = assay: Antimicrobial activity against Peptostreptococcus micros assessed as percent susceptible isolates after 48 hrs by agar dilution method; assay type: functional; procedure, shortened: as §2
# [35] = test system: Bifidobacterium adolescentis; assay: Antimicrobial activity against Bifidobacterium adolescentis assessed as percent resistant isolates after 48 hrs by agar dilution method; assay type: functional; procedure, shortened: as §2
# Schaalia meyeri = assay: Antimicrobial activity against Actinomyces meyeri assessed as percent resistant isolates after 48 hrs by agar dilution method; assay type: functional; procedure, shortened: as §2
# Clostridium perfringens [36] = assay: Antimicrobial activity against Clostridium perfringens assessed as percent susceptible isolates after 48 hrs by agar dilution method; assay type: functional
# Schaalia odontolytica [37] = assay: Antimicrobial activity against Actinomyces odontolyticus assessed as percent susceptible isolates after 48 hrs by agar dilution method; assay type: functional
# Clostridioides difficile [38] = assay: Antimicrobial activity against Clostridium difficile assessed as percent resistant isolates after 48 hrs by agar dilution method; assay type: functional
compound,measurement,setting,value
CO[C@@]1(NC(=O)Cc2cccs2)C(=O)N2C(C(=O)O)=C(COC(N)=O)CS[C@@H]21 [CEFOXITIN],Activity,Prevotella bivia [1],89%
same,Activity,Clostridioides difficile [2],0%
same,Activity,Finegoldia magna [3],0%
same,MIC50,[4],≤ 0.06 µg/mL
same,MIC90,[4],0.5 µg/mL
same,MIC50,Bacteroides ovatus,32 µg/mL
same,MIC90,Bacteroides ovatus,32 µg/mL
same,Activity,[5],0%
same,MIC50,Phocaeicola vulgatus,32 µg/mL
same,MIC90,Phocaeicola vulgatus,32 µg/mL
same,MIC50,[6],2 µg/mL
same,MIC90,[6],16 µg/mL
same,MIC,Clostridioides difficile [7],64 µg/mL
same,MIC50,Clostridioides difficile [7],64 µg/mL
same,MIC90,Clostridioides difficile [7],> 128 µg/mL
same,MIC50,Bacteroides caccae [8],32 µg/mL
same,MIC90,Bacteroides caccae [8],32 µg/mL
same,Activity,[9],92%
same,MIC50,[10],1 µg/mL
same,MIC90,[10],16 µg/mL
same,Activity,Eubacterium sp. [11],92%
same,MIC50,Schaalia odontolytica [12],2 µg/mL
same,MIC90,Schaalia odontolytica [12],16 µg/mL
same,Activity,Anaerococcus prevotii [13],100%
same,MIC,Fusobacterium necrogenes,0.06 µg/mL
same,MIC50,Eubacterium sp. [14],2 µg/mL
same,MIC90,Eubacterium sp. [14],16 µg/mL
same,Activity,Prevotella intermedia [15],100%
same,Activity,Hoylesella oralis,0%
same,Activity,Prevotella bivia [16],0%
same,Activity,Schaalia odontolytica [17],0%
same,Activity,Eggerthella lenta [18],0%
same,MIC50,Clostridium perfringens [19],1 µg/mL
same,MIC90,Clostridium perfringens [19],2 µg/mL
same,Activity,[20],7%
same,Activity,Prevotella buccae,0%
same,Activity,Bifidobacterium sp. [21],0%
same,Activity,Eubacterium sp. [22],0%
same,MIC50,Bifidobacterium sp. [23],2 µg/mL
same,MIC90,Bifidobacterium sp. [23],16 µg/mL
same,Activity,Eggerthella lenta [24],92%
same,MIC50,[25],32 µg/mL
same,MIC90,[25],32 µg/mL
same,Activity,Bacteroides caccae [26],25%
same,Activity,Anaerococcus prevotii [27],0%
same,Activity,[28],100%
same,MIC50,Anaerococcus prevotii [29],0.5 µg/mL
same,MIC90,Anaerococcus prevotii [29],1 µg/mL
same,Activity,Actinomyces israelii,0%
same,MIC50,Finegoldia magna [30],0.5 µg/mL
same,MIC90,Finegoldia magna [30],1 µg/mL
same,Activity,Prevotella intermedia [31],0%
same,MIC50,Eggerthella lenta [32],2 µg/mL
same,MIC90,Eggerthella lenta [32],16 µg/mL
same,MIC,Fusobacterium varium,0.06 µg/mL
same,Activity,Actinomyces naeslundii,92%
same,Activity,Bacteroides caccae [33],7%
same,Activity,[34],25%
same,Activity,Parvimonas micra,0%
same,Activity,[35],0%
same,Activity,Schaalia meyeri,0%
same,Activity,Clostridium perfringens [36],100%
same,Activity,Schaalia odontolytica [37],92%
same,Activity,Clostridioides difficile [38],100%
COc1c(N2C[C@@H]3CCCN[C@@H]3C2)c(F)cc2c(=O)c(C(=O)O)cn(C3CC3)c12 [MOXIFLOXACIN],Activity,Prevotella bivia [1],56%
same,Activity,Finegoldia magna [3],27%
same,MIC50,[4],0.25 µg/mL
same,MIC90,[4],2 µg/mL
same,MIC50,Bacteroides ovatus,2 µg/mL
same,MIC90,Bacteroides ovatus,16 µg/mL
same,Activity,[5],0%
same,MIC50,Phocaeicola vulgatus,2 µg/mL
same,MIC90,Phocaeicola vulgatus,16 µg/mL
same,MIC50,[6],1 µg/mL
same,MIC90,[6],2 µg/mL
same,MIC50,Bacteroides caccae [8],2 µg/mL
same,MIC90,Bacteroides caccae [8],16 µg/mL
same,Activity,[9],92%
same,MIC50,[10],0.125 µg/mL
same,MIC90,[10],0.25 µg/mL
same,Activity,Eubacterium sp. [11],92%
same,MIC50,Schaalia odontolytica [12],1 µg/mL
same,MIC90,Schaalia odontolytica [12],2 µg/mL
same,Activity,Anaerococcus prevotii [13],87%
same,MIC50,Eubacterium sp. [14],1 µg/mL
same,MIC90,Eubacterium sp. [14],2 µg/mL
same,Activity,Prevotella intermedia [15],100%
same,Activity,Hoylesella oralis,11%
same,Activity,Prevotella bivia [16],11%
same,Activity,Schaalia odontolytica [17],0%
same,Activity,Eggerthella lenta [18],0%
same,Activity,[20],18%
same,Activity,Prevotella buccae,11%
same,Activity,Bifidobacterium sp. [21],0%
same,Activity,Eubacterium sp. [22],0%
same,MIC50,Bifidobacterium sp. [23],1 µg/mL
same,MIC90,Bifidobacterium sp. [23],2 µg/mL
same,Activity,Eggerthella lenta [24],92%
same,Activity,Bacteroides caccae [26],72%
same,Activity,Anaerococcus prevotii [27],13%
same,Activity,[28],100%
same,MIC50,Anaerococcus prevotii [29],0.25 µg/mL
same,MIC90,Anaerococcus prevotii [29],8 µg/mL
same,Activity,Actinomyces israelii,0%
same,MIC50,Finegoldia magna [30],0.5 µg/mL
same,MIC90,Finegoldia magna [30],8 µg/mL
same,Activity,Prevotella intermedia [31],0%
same,MIC50,Eggerthella lenta [32],1 µg/mL
same,MIC90,Eggerthella lenta [32],2 µg/mL
same,Activity,Actinomyces naeslundii,92%
same,Activity,Bacteroides caccae [33],18%
same,Activity,[34],72%
same,Activity,Parvimonas micra,8%
same,Activity,[35],15%
same,Activity,Schaalia meyeri,0%
same,Activity,Schaalia odontolytica [37],92%
